One block for each molecule: values may come before it.
Tests used:
Blood [1] = test: Biodistribution in blood of B16F0 tumor bearing C57BL/6J mouse at 0.37-0.74 MBq, iv after 1 hr; assay type: ADME, organism-based; settings: in vivo
In short: (§1)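 Female C57BL/6J mice (15-18 g) were given B16F0 cells subcutaneously in the left flank (0.1 mL of 3 × 10⁶ viable cells/mL in Ca²⁺/Mg²⁺-free PBS) at 6-7 weeks and used after ten days. [¹²³I]benzamide (0.37-0.74 MBq, 100 µL, saline) was injected via the tail vein. Groups of n = 5 were killed by CO₂ and cervical dislocation. Organs were weighed and γ-counted, and the carcass was counted too.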

Blood [2] = test: Biodistribution in blood of B16F0 tumor bearing C57BL/6J mouse at 0.37-0.74 MBq, iv after 1 hr in presence of haloperidol; assay type: ADME, organism-based; settings: in vivo
Lung [3] = test: Biodistribution in lung of B16F0 tumor bearing C57BL/6J mouse at 0.37-0.74 MBq, iv after 1 hr; assay type: ADME, organism-based; settings: in vivo; in short: as §1
Blood [4] = test: Biodistribution in blood of B16F0 tumor bearing C57BL/6J mouse at 0.37-0.74 MBq, iv after 24 hrs in presence of haloperidol; assay type: ADME, organism-based; settings: in vivo
Brain [5] = test: Biodistribution in brain of B16F0 tumor bearing C57BL/6J mouse at 0.37-0.74 MBq, iv after 24 hrs in presence of haloperidol; assay type: ADME, organism-based; settings: in vivo
Brain [6] = test: Biodistribution in brain of B16F0 tumor bearing C57BL/6J mouse at 0.37-0.74 MBq, iv after 6 hrs; assay type: ADME, organism-based; settings: in vivo; in short: as §1
Heart [7] = test: Biodistribution in heart of B16F0 tumor bearing C57BL/6J mouse at 0.37-0.74 MBq, iv after 1 hr; assay type: ADME, organism-based; settings: in vivo; in short: as §1
Lung [8] = test: Biodistribution in lung of B16F0 tumor bearing C57BL/6J mouse at 0.37-0.74 MBq, iv after 24 hrs in presence of haloperidol; assay type: ADME, organism-based; settings: in vivo
In short: (§2)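 Haloperidol blocking in B16F0-bearing C57BL/6J mice: 1 mg/kg haloperidol was given iv 5 min before the iv [¹²³I]benzamide (0.37-0.74 MBq). Groups of n = 5 were killed at 1 or 24 h. Tissues were weighed and γ-counted as in the biodistribution study and compared with untreated controls by one-way ANOVA, with p < 0.01 taken as significant.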

Kidney [9] = test: Biodistribution in kidney of B16F0 tumor bearing C57BL/6J mouse at 0.37-0.74 MBq, iv after 24 hrs in presence of haloperidol; assay type: ADME, organism-based; settings: in vivo; in short: as §2
Heart [10] = test: Biodistribution in heart of B16F0 tumor bearing C57BL/6J mouse at 0.37-0.74 MBq, iv after 24 hrs; assay type: ADME, organism-based; settings: in vivo; in short: as §1
Kidney [11] = test: Biodistribution in kidney of B16F0 tumor bearing C57BL/6J mouse at 0.37-0.74 MBq, iv after 1 hr; assay type: ADME, organism-based; settings: in vivo; in short: as §1
Blood [12] = test: Biodistribution in blood of B16F0 tumor bearing C57BL/6J mouse at 0.37-0.74 MBq, iv after 6 hrs; assay type: ADME, organism-based; settings: in vivo; in short: as §1
Heart [13] = test: Biodistribution in heart of B16F0 tumor bearing C57BL/6J mouse at 0.37-0.74 MBq, iv after 6 hrs; assay type: ADME, organism-based; settings: in vivo; in short: as §1
Brain [14] = test: Biodistribution in brain of B16F0 tumor bearing C57BL/6J mouse at 0.37-0.74 MBq, iv after 1 hr; assay type: ADME, organism-based; settings: in vivo; in short: as §1
[15] = Biodistribution in tumor of B16F0 tumor bearing C57BL/6J mouse at 0.37-0.74 MBq, iv after 24 hrs in presence of haloperidol; assay type: ADME, organism-based, B16-F0; settings: in vivo
In short: (§3)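 B16F0 tumor-bearing C57BL/6J mice, groups of n = 5, given haloperidol 1 mg/kg i.v. 5 min before the i.v. [¹²³I]tracer (0.37-0.74 MBq). Killed at 1 or 24 h. Tissues γ-counted as for biodistribution and compared with untreated controls by one-way ANOVA, significance p < 0.01.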

Kidney [16] = test: Biodistribution in kidney of B16F0 tumor bearing C57BL/6J mouse at 0.37-0.74 MBq, iv after 24 hrs; assay type: ADME, organism-based; settings: in vivo; in short: as §1
Brain [17] = test: Biodistribution in brain of B16F0 tumor bearing C57BL/6J mouse at 0.37-0.74 MBq, iv after 1 hr in presence of haloperidol; assay type: ADME, organism-based; settings: in vivo
Liver [18] = test: Biodistribution in liver of B16F0 tumor bearing C57BL/6J mouse at 0.37-0.74 MBq, iv after 1 hr; assay type: ADME, organism-based; settings: in vivo; in short: as §1
Lung [19] = test: Biodistribution in lung of B16F0 tumor bearing C57BL/6J mouse at 0.37-0.74 MBq, iv after 6 hrs; assay type: ADME, organism-based; settings: in vivo; in short: as §1
Liver [20] = test: Biodistribution in liver of B16F0 tumor bearing C57BL/6J mouse at 0.37-0.74 MBq, iv after 6 hrs; assay type: ADME, organism-based; settings: in vivo; in short: as §1
Liver [21] = test: Biodistribution in liver of B16F0 tumor bearing C57BL/6J mouse at 0.37-0.74 MBq, iv after 1 hr in presence of haloperidol; assay type: ADME, organism-based; settings: in vivo; in short: as §2
[22] = Biodistribution in eye of B16F0 tumor bearing C57BL/6J mouse at 0.37-0.74 MBq, iv after 1 hr in presence of haloperidol; assay type: ADME, organism-based; settings: in vivo; in short: as §2
Blood [23] = test: Biodistribution in blood of B16F0 tumor bearing C57BL/6J mouse at 0.37-0.74 MBq, iv after 24 hrs; assay type: ADME, organism-based; settings: in vivo; in short: as §1
[24] = Biodistribution in melanoma of B16F0 tumor bearing C57BL/6J mouse at 0.37-0.74 MBq, iv after 1 hr; assay type: ADME, organism-based, B16-F0; settings: in vivo; in short: as §1
Lung [25] = test: Biodistribution in lung of B16F0 tumor bearing C57BL/6J mouse at 0.37-0.74 MBq, iv after 24 hrs; assay type: ADME, organism-based; settings: in vivo; in short: as §1
Brain [26] = test: Biodistribution in brain of B16F0 tumor bearing C57BL/6J mouse at 0.37-0.74 MBq, iv after 24 hrs; assay type: ADME, organism-based; settings: in vivo; in short: as §1
Kidney [27] = test: Biodistribution in kidney of B16F0 tumor bearing C57BL/6J mouse at 0.37-0.74 MBq, iv after 6 hrs; assay type: ADME, organism-based; settings: in vivo; in short: as §1
[28] = Biodistribution in melanoma of B16F0 tumor bearing C57BL/6J mouse at 0.37-0.74 MBq, iv after 6 hrs; assay type: ADME, organism-based, B16-F0; settings: in vivo
In short: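 Female C57BL/6J mice (15-18 g) carrying s.c. B16F0 flank tumors (0.1 mL of 3 × 10⁶ viable cells per mL in Ca²⁺/Mg²⁺-free PBS, inoculated at 6-7 weeks, used 10 days later). [¹²³I]tracer 0.37-0.74 MBq in saline, 100 µL, tail-vein i.v. Groups of n = 5 killed at 1-72 h. Organs weighed and γ-counted, carcass activity also counted, values as %ID/g.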

Liver [29] = test: Biodistribution in liver of B16F0 tumor bearing C57BL/6J mouse at 0.37-0.74 MBq, iv after 24 hrs in presence of haloperidol; assay type: ADME, organism-based; settings: in vivo; in short: as §2
Liver [30] = test: Biodistribution in liver of B16F0 tumor bearing C57BL/6J mouse at 0.37-0.74 MBq, iv after 24 hrs; assay type: ADME, organism-based; settings: in vivo; in short: as §1
Kidney [31] = test: Biodistribution in kidney of B16F0 tumor bearing C57BL/6J mouse at 0.37-0.74 MBq, iv after 1 hr in presence of haloperidol; assay type: ADME, organism-based; settings: in vivo; in short: as §2
Lung [32] = test: Biodistribution in lung of B16F0 tumor bearing C57BL/6J mouse at 0.37-0.74 MBq, iv after 1 hr in presence of haloperidol; assay type: ADME, organism-based; settings: in vivo; in short: as §2
[33] = Biodistribution in melanoma of B16F0 tumor bearing C57BL/6J mouse at 0.37-0.74 MBq, iv after 24 hrs; assay type: ADME, organism-based, B16-F0; settings: in vivo; in short: as §1
[34] = Biodistribution in tumor of B16F0 tumor bearing C57BL/6J mouse at 0.37-0.74 MBq, iv after 1 hr in presence of haloperidol; assay type: ADME, organism-based, B16-F0; settings: in vivo; in short: as §3
[35] = Biodistribution in eye of B16F0 tumor bearing C57BL/6J mouse at 0.37-0.74 MBq, iv after 24 hrs in presence of haloperidol; assay type: ADME, organism-based; settings: in vivo; in short: as §2
[36] = Displacement of [3H]DTG from sigma 2 receptor in guinea pig brain membrane; assay type: cell membranes, Cavia porcellus
In short: (§4)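 Guinea pig brain membranes, incubated in duplicate for 2 h at 25 °C in Tris-HCl pH 8.0. Benzamide 10⁻¹⁰ to […] against 2 nM [³H]-(+)-pentazocine (σ₁) or 2 nM [³H]DTG plus 100 nM (+)-pentazocine (σ₂). Nonspecific binding defined with 1 µM haloperidol. GF/B filtration, bound activity by β-scintillation counting, giving IC50 then Ki. Full curves run only where 10⁻⁵ M inhibited >90%.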

[37] = biological target: Sigma non-opioid intracellular receptor 1 (Cavia porcellus, UniProt Q60492); test: Displacement of [3H](+)-pentazocine from sigma 1 receptor in guinea pig brain membrane; assay type: cell membranes; in short: as §4
Chain of Sigma non-opioid intracellular receptor 1 (Q60492 whole entry): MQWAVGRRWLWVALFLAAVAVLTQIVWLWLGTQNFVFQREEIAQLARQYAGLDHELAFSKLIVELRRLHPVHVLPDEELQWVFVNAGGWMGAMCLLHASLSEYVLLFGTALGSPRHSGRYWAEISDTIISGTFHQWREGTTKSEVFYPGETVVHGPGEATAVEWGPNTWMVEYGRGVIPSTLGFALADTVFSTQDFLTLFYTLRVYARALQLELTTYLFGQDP

[38] = Lipophilicity, log P at pH 7.5; assay type: physicochemical; settings: buffer

Drug uptake (Blood [1]): 1 % ID/g
Drug uptake (Blood [2]): 1.46 % ID/g
Drug uptake (Lung [3]): 10.8 % ID/g
Drug uptake (Blood [4]): 0.03 % ID/g
Drug uptake (Brain [5]): 0.06 % ID/g
Drug uptake (Brain [6]): 0.48 % ID/g
Drug uptake (Heart [7]): 3 % ID/g
Drug uptake (Lung [8]): 0.14 % ID/g
Drug uptake (Kidney [9]): 0.1 % ID/g
Drug uptake (Heart [10]): 0.09 % ID/g
Drug uptake (Kidney [11]): 8.7 % ID/g
Drug uptake (Blood [12]): 0.34 % ID/g
Drug uptake (Heart [13]): 0.93 % ID/g
Drug uptake (Brain [14]): 3.1 % ID/g
Drug uptake [15]: 3.3 % ID/g
Drug uptake (Kidney [16]): 0.22 % ID/g
Drug uptake (Brain [17]): 1.61 % ID/g
Drug uptake (Liver [18]): 19.2 % ID/g
Drug uptake (Lung [19]): 6.4 % ID/g
Drug uptake (Liver [20]): 3.8 % ID/g
Drug uptake (Liver [21]): 10.1 % ID/g
Drug uptake [22]: 34.8 % ID/g
Drug uptake (Blood [23]): 0.04 % ID/g
Drug uptake [24]: 10.9 % ID/g
Drug uptake (Lung [25]): 0.33 % ID/g
Drug uptake (Brain [26]): 0.09 % ID/g
Drug uptake (Kidney [27]): 3.4 % ID/g
Drug uptake [28]: 12.5 % ID/g
Drug uptake (Liver [29]): 0.12 % ID/g
Drug uptake (Liver [30]): 0.29 % ID/g
Drug uptake (Kidney [31]): 7.3 % ID/g
Drug uptake (Lung [32]): 9.7 % ID/g
Drug uptake [33]: 5.5 % ID/g
Drug uptake [34]: 10.5 % ID/g
Drug uptake [35]: 24.6 % ID/g
SMILES: O=C(NC1CCN(CCF)CC1)c1ccc(I)cc1

Ki [36]: 5.4 µM
Ki [37]: 5.2 µM
logD [38]: 0.75
SMILES: COc1cc(NC(C)=O)c(I)cc1C(=O)NCCCCN(C)C(C)C

Source: ChEMBL document CHEMBL1146219, “Synthesis and evaluation of novel radioiodinated benzamides for malignant melanoma” (J Med Chem, 2007)
